Measured values of several laboratories.
Target: Serine/threonine-protein kinase Nek3 (NEK3, Homo sapiens, UniProt P51956)
One construct used (P51956 1-506): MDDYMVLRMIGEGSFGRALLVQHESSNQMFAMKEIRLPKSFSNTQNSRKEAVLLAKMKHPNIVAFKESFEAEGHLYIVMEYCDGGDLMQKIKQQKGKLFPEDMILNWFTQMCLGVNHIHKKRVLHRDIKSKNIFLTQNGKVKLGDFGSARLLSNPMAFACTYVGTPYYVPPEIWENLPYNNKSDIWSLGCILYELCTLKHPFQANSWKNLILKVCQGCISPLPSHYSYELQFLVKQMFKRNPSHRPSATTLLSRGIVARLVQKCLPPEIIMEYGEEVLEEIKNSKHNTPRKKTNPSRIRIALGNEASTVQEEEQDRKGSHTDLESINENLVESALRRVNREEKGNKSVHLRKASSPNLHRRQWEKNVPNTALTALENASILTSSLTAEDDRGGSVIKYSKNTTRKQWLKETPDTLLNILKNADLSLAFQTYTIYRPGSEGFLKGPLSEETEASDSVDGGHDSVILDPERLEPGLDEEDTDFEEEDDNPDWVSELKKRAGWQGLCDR

With `Cc1ccc(Nc2nccc(N(C)c3ccc4c(C)n(C)nc4c3)n2)cc1S(N)(=O)=O` the remaining activity was 94.2% (enzyme activity, inhibitor; 0.5 µM).
`Cc1ccc(NC(=O)c2ccc(C)c(C(F)(F)F)c2)cc1C#Cc1nn(C2CCC(O)CC2)c2ncnc(N)c12` (stereo not drawn) has a remaining signal of 102% (cell-free assay; 10 µM).
For `CC(C)(C)c1nc2c(s1)c1nc(N)ncc1c1ccc(NS(=O)(=O)c3c(F)cccc3F)c(F)c12`, the remaining activity was 118% (enzyme activity, inhibitor, radiometric; 1 µM).
`Cc1cnc(NC2CCOCC2)nc1-n1cnc(C(=O)NC(CN)c2cc(F)cc(Cl)c2)c1` (stereo not drawn) has a remaining activity of 65% (enzyme activity, inhibitor, radiometric; 1 µM).
For `COc1cccc2c(NCc3ccccc3)nc(-n3c(N)nc4ccccc43)nc12`, the inhibition was 2.9% (target engagement in cells, inhibitor, chemoproteomics; 20 mM).
For `N#CCCc1ccc2c(c1)-c1[nH]c3ccc([N+](=O)[O-])cc3c1CC(=O)N2`, the remaining signal was 104% (cell-free assay; 0.5 µM).
`CNCc1ccccc1-c1csc([C@@H](C)Nc2nc(C)nc3cc(OC)c(OC)cc23)c1` has a remaining binding of 100% (cell-free assay, competition with immobilised ligand; 1 µM).
`c1ccc(CNc2nc(N3CCOc4ccccc43)nc3c2CCCC3)cc1` has an inhibition of 5.9% (target engagement in cells, inhibitor, chemoproteomics; 20 mM).
`CCCCN(CCCC)C(=O)CN1C[C@@H](c2cc(OC)c3c(c2)OCO3)[C@H](C(=O)O)[C@H]1CC(C)(C)CCC` gave a remaining binding of 72.9% (cell-free assay, competition with immobilised ligand; 1 µM).
For `O=C1Nc2ccc(Cl)cc2C1=Cc1cc(Cl)c(O)c(Cl)c1`, the remaining signal was 94% (cell-free assay; 0.5 µM).
For `CO[C@@H](C)c1c(Nc2ccc([C@@H](N(C)C(=O)C3CCS(=O)(=O)CC3)C(F)(F)F)cc2)cnc2cc(Cl)nn12`, the remaining binding was 61% (cell-free assay, competition with immobilised ligand; 1 µM).
The remaining activity of `CCCOc1ccc(OC)c(F)c1C(=O)c1ccc(C(=O)N[C@@H]2CNC[C@H]2NC(=O)c2ccc3[nH]ncc3c2)cc1` is reported as 101% (enzyme activity, inhibitor; 10 µM).
With `CN(C)C(=O)Cn1cc(-c2nc([C@@](C)(c3ccc(-c4cnc(N)nc4)cc3)C3CC3)no2)cn1` the remaining binding was 87% (cell-free assay, competition with immobilised ligand; 1 µM).
The remaining activity of `O=C(Nc1cnn(-c2csc(C(=O)NC3COC3)c2)c1)Nc1c(F)cccc1Cl` is reported as 87.2% (enzyme activity, inhibitor; 5 µM).
For `CNC(=O)c1ccc(Nc2ncc(C(F)(F)F)c(NCc3nccnc3N(C)S(C)(=O)=O)n2)cc1`, the remaining binding was 100% (cell-free assay, competition with immobilised ligand; 0.1 µM).
`CC(C)(O)[C@H]1CC[C@H](Nc2ccc3ncc(-c4cccc(C(F)(F)F)c4)n3n2)CC1` has a remaining activity of 91% (enzyme activity, inhibitor; 1 µM).
With `Cn1cnc(Br)c1C1=CN(c2ncnc3[nH]cnc23)CCS1` the inhibition was 79.9% (enzyme activity, inhibitor, radiometric; 2 µM).
`Nc1cnc(N2CCc3cc(S(=O)(=O)Nc4c(F)cc(Cl)cc4F)cc(N4CCCC4=O)c32)nc1` has a remaining binding of 100% (cell-free assay, competition with immobilised ligand; 1 µM).
